Measurements published in the EternaBench riboswitch data.

Tested on: MS2 coat protein
Assay: apparent Kd, MS2 coat protein; higher = weaker binding; RNA-MaP array; FMN 200 µM where present
In short: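 Designs were transcribed by stalled E. coli RNA polymerase on Illumina sequencing-chip clusters. They were titrated with SNAP-549-labelled MS2 coat protein from 0.7 or 1.5 nM, doubling to 3 µM, in 100 mM Tris-HCl pH 7.5, 80 mM KCl, 4 mM MgCl2, BSA, DTT, yeast tRNA and Tween-20, without and then with constant ligand. The apparent Kd is the median of filtered per-cluster fits after normalisation of green signal to red-channel RNA signal and control-cluster median Fmax.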

[1] = designed as: ON switch for flavin mononucleotide, no ligand
[2] = ligand present: flavin mononucleotide, designed as: ON switch for flavin mononucleotide
[3] = designed as: OFF switch for flavin mononucleotide, no ligand
[4] = ligand present: flavin mononucleotide, designed as: OFF switch for flavin mononucleotide

Row | Sequence | apparent Kd [1] [nM] | apparent Kd [2] [nM] | apparent Kd [3] [nM] | apparent Kd [4] [nM]
1 | AAAAAAAAAAGGCAGGAUAUCUAAAAAAAAACAUGAGGAUCACCCAUGUAAAAAAAAAAAAAGUGGGAGAAGGGCCAAAAAAAAAA | 35.9 | 18.1 |  | 
2 | UAUAAUUAGUAGAAGGACGGAGAGUAAGAAGUCGUAGGAUAUACAAAAGACAUGAGGAUCACCCAUGUGAGUAUGUUGGGAAGG |  |  | 7.05 | 7.62
3 | AAAUUUAACGAAGGAUAUGCUGACAUGAGGAUCACCCAUGUGUGCUUUGUGUUGCUGAAAUUGGAGCAGAAGGUCGUAUACAUA |  |  | 101 | 148
4 | GUGCACACUCGAGGAUAUCGGAGUUUUUUUCUUCGAGAAGGCGAUUCGUGCCGUGUUAUUUUGGACAUGAGGAUCACCCAUGUG | 79.9 | 34.4 |  | 
5 | GAUGGCGUCCAAGGAUAUCCUGACCGUUAACAUGAGGAUCACCCAUGUUGCCUAAAGGCGGCAUAGGAGAAGGUGGUACUCUGA | 111 | 155 |  | 
6 | CAAAGUUGGUAAGGAUAUCCCACAUUAUUCUGACCCGUGCAAGCUACAUGAGGAUCACCCAUGUGGGAGAAGGUGCGUUAUAGA |  |  | 121 | 160
7 | ACAAAUGGAGGAUAUACAUGAGGAUCACCCAUGUUUAUCCUACAUAUGUGAUAAUCAUGUAGAAGGCCAUUUGA |  |  | 24.7 | 15.9
8 | AUAUGGAAUACAGGAUAUGUAAGUUUUAAGUGUAUUGGUUAUUACUUUACAACAGAAGGGUAUUACAUGAGGAUCACCCAUGUA | 13.2 | 10.7 |  | 
9 | ACAGUAUAUGUAGGAUAUCGUUGGUUAGAUAGGCGAGAAGGGCAUAGUACAUGAGGAUCACCCAUGUGUUGGUCCUCGCAGAAA |  |  | 454 | 237
10 | CUGGUGUGAGGAUAUCAAAGACCUCGGUAAAGAACCGAGGAUGAGAAGGCACAUGAGGAUCACCCAUGUAACAA |  |  | 23.3 | 32.9
11 | AGUCGGCAUGAGAAGGGUUACAUGAGGAUCACCCAUGUGAUCAAAUCGUUAACAGGAUAUCAGGCGUCGGGCUUUGCCCGGAGG |  |  | 16.4 | 106
12 | AGUGUCAUCGAGAAGGCCUCAUGACAUGAGGAUCACCCAUGUUAGCAUGGGAGGAUAUCGAUGAUACAGCUACGUUUCGUAGCA | 170 | 51.4 |  | 
13 | ACUUGGUUACAGAAGGGCAUUUAUAAUUAUCAUUACUCAUCCUAUGUUUGCAGGAUAUGUUUAACAUGAGGAUCACCCAUGUAC | 171 | 97.6 |  | 
14 | GGAAAACAUGAGGAUCACCCAUGUGAGGAUAUCGAUGUCCAGGGCCGGGUGCGGGACUCGAGAAGGCACUUGGA |  |  | 64.5 | 41.6
15 | GGAUAGGACAGAGGAUAUACGUGCUAGAGAUACUAGCAAAAUUUCCUCACAUGAGGAUCACCCAUGUAGAAGGCUAUCCUAUCG |  |  | 6.34 | 31.9
16 | UUCGUGUAAGGAUAUACGACCCAUCCCAUUGGGAUGGGCACGUAGAAGGUACAUGAGGAUCACCCAUGUGCUCC |  |  | 26.8 | 167
17 | CCACGUCCCAUUAACAUGAGGAUCACCCAUGUCAAAAGACAUGAGGAUAUGCUACCUAAUUGGUAGCAGAAGGCAUGGACGUGG | 953 | 87.8 |  | 
18 | GCAUGCGAUAAUAUGUCUGAGGGCAGAAGGCACAUGAGGAUCACCCAUGUAACGAUCUCUUCAAGUGAGGAUAUGUGCUCAUUG |  |  | 34 | 85.2
19 | UAGUGCAUUAGAGGAUAUUCUUACGACACGAGUAAGACAUGAGGAUCACCCAUGUUGUGGCAUGGGAAGAAGGCUGAUGUGCUA | 60 | 14.5 |  | 
20 | AUGGUUGUCGUAGGAUAUGUAGGAUAUUCCUACAUGAGGAUCACCCAUGUUCGCAUGGAAGAAGGACAGAAGGACGAUGACCAA | 531 | 21.1 |  | 
21 | UUAUUAAGUGUGAGGAUAUGCUGGUCCUUGGAUCAGCAGAAGGCACAUGAGGAUCACCCAUGUACAAUAUAUUA |  |  | 38.5 | 251
22 | GAGAUGUCAGGAUAUGUGUAAAGAAUAAAACAAAUAACAACACAGAAGGGACAUGAGGAUCACCCAUGUUACUC |  |  | 24.9 | 54.6
23 | AAGACAUGAGGAUCACCCAUGUAAAGACCGGUCGAUCAAUGUGAGGAUAUUCCAUAAUUGAUAGGGAAGAAGGCACUGGGUUGA | 177 | 130 |  | 
24 | GAUCCUUCUGUUAGGAUAUGCUUUGGGCUUCCGCAGCAGAAGGAACAUGAGGAUCACCCAUGUUCGAUGCCGUC |  |  | 60.4 | 59.9
25 | GGUUGGCGAGGAUAUACAUGAGGAUCACCCAUGUGGUCCUGUGGCUGGUCUAACCUUUGUAGAAGGCGCGGGUC |  |  | 225 | 186
26 | CCGGAAACGGGUAGCCUGACAUGAGGAUCACCCAUGUGAACCGAGGAUAUGGAUCCUAAUUGGAUCCAGAAGGUGGCAGGCUAC | 681 | 245 |  | 
27 | CGCAACUCUUCUCAUGUAAACAUGAGGAUCACCCAUGUAAUGAGAAGGAGGAAGAAGAGAGAUUCCUAGGAUAUCAGAGUUGCG |  |  | 5.41 | 5.52
28 | UUGCUACAUGAGGAUCACCCAUGUCAGGAUAUUGUCUAUACCGUGGAAGCUGUGUCGAUAAGAAGGGACUGUCU |  |  | 24.1 | 41.6

Row | Sequence | apparent Kd [1] [nM] | apparent Kd [2] [nM] | apparent Kd [3] [nM] | apparent Kd [4] [nM]
29 | GUGCAAUGAGGAUAUACGUAGGUGAACAUCUGUGUGCUCCUACAUGAGGAUCACCCAUGUAGAAGGCAUGUCAC |  |  | 12.3 | 22.6
30 | CGCACUAUACAUGAGGAUCACCCAUGUUAAUAUGAGAUAGUCAGAAGGCAUUGUUUGAGAAAUUAUGAGGAUAUGAAUAGUGCG | 100 | 23.7 |  | 
31 | UGAUAGGACAGAGGAUAUACGUGCUAGAGAUACUAGCAAAGUUUCCUGACAUGAGGAUCACCCAUGUAGAAGGCUGUCCUAUCU |  |  | 6.56 | 20.9
32 | UCGGCGCGAGGAUAUACGUUUGCUUUUUUUUGUCUUUGUGUACAUGAGGAUCACCCAUGUAGAAGGCGCGCCGC |  |  | 21.3 | 36.7
33 | AGCAUGUGAGGAUAUGUGACCCUCGUCCGAAGGAUGAGGGAAUAGAAGGCACAUGAGGAUCACCCAUGUGAUGA |  |  | 54.1 | 156
34 | AAAAAACAUGAGGAUCACCCAUGUCUUCGGACAUGAGGAUAUGUACAGACUUCGGUCUGUACAGAAGGCAUGUCUU | 97.2 | 22.8 |  | 
35 | CCGGAAACGGGUAGCCUGACAUGAGGAUCACCCAUGUGAUCCAAGGAUAUGGAUCCUAAUUGGAUCCAGAAGGUGGUUGGCUAC | 76.7 | 1200 |  | 
36 | GCCAGUUAUGUAGGAUAUGCGCGGCGAGCCUGUGCAGAAGGACAUGAGGAUCACCCAUGUGUUGCGGUCUGAGUACUGAUCGCC |  |  | 32.9 | 208
37 | CUCACGUUAGUAGGAUAUCCGACAUGAGGAUCACCCAUGUCACUACGCCUCAAGGGAAGGUGUAAGGAGAAGGGCUGAUAAAUA | 178 | 88.3 |  | 
38 | GUAGCUAUCGGAGGAUAUUCAUACCGGAAACGGACAUGAGGAUCACCCAUGUGUCGAAAGCCUUGGGAGAAGGCCGAUAGCUAC | 181 | 59.2 |  | 
39 | GGAUAGUGUCGUUAUCCGUAGCGAACAUGAGGAUCACCCAUGUAGGAUAUGUUAUUAAACUAAUAACAGAAGGGCGUUAGUCUC |  |  | 37.1 | 42.8
40 | AUAGUGCGCGAGAAGGACGUACCACAUGUUGAUCACCGAUAUAAGGAACGUAGGAUAUUGCACAUGAGGAUCACCCAUGUGGAU | 16.6 | 21.3 |  | 
41 | GGACAUGUCGUCUACAUGAGGAUCACCCAUGUCGAUAGACAUGAGGAUAUCGAUAAGAAUUGUAUCGAGAAGGCAUGUAGGUCC | 68.4 | 50.6 |  | 
42 | UUUUCUACUGAGGAUAUUAUAUUACCCGACUGAUAAGAAGGCAGUACAUGAGGAUCACCCAUGUGGGUAGCCAU |  |  | 21.8 | 31
43 | GUGGUCAGACAUGAGGAUCACCCAUGUGGAAUAAAUAAGGAGAAGGAUAUAGAAUAUAGGAUAUACUAGAAGGUCUGGUUGGUG | 67.3 | 73.1 |  | 
44 | CGUUCAGAGAACGAUACGAAUGGACAUGAGGAUCACCCAUGUAGAAGGACAGGAGAAUAACGACUGUAGGAUAUACAUUUAGUG |  |  | 41.3 | 76
45 | UUUGCAUUCCGAGGAUAUUCAUAUAAUAAAUACACAUGAGGAUCACCCAUGUGGCGAUAGCCUAGGGAGAAGGCGGUUUGCUUU | 22.3 | 24 |  | 
46 | AUAUUUAAUAUAGGAUAUAGGAAGAAUGAUGAACUAGAAGGAUAACAUACAUGAGGAUCACCCAUGUCCCAUGUGAUCACCCAU |  |  | 321 | 338
47 | CUAGUAUAUCAGGAUAUGAUAAUGUGUAGUAUAUCAGAAGGGAUGACAUGAGGAUCACCCAUGUUAAGGGAUGA |  |  | 58.1 | 118
48 | UGUUGUAUUACAGGAUAUCUAUUGAUUUUAUUUAGAGAAGGGUAUUCACAUGAGGAUCACCCAUGUAUAUACGAGGAAGUUGUG | 54.6 | 62.7 |  | 
49 | UUGGACGUCGUAGGAUAUGUACGAUAUUCCUACAUGAGGAUCACCCAUGUUGACAUGGAAGAAGGACAGAAGGACGAUGUCCAU | 5.5 | 4.87 |  | 
50 | AAAGGACGAGGAUAUACAUGAGGAUCACCCAUGUAAGAAGCAUAAUAAAAUAACUUAUGUAGAAGGCGUCCAAA |  |  | 20.5 | 84.4
51 | UAUACACAUGAGGAUCACCCAUGUGAGGAUAUGUAAAAAAAACCGACGGUUUUUUUUUACAGAAGGCACAUAUA |  |  | 51.6 | 53.5
52 | AAAAUCAAGUCAGGAUAUCGUGCGGUUGGUCGUUACAUGAGGAUCACCCAUGUCUUCCGGUAGCUCGAGAAGGGACGUGAGCCC | 18.6 | 8.33 |  | 
53 | GGAUGACAAAGUCAUCCAAUUCGAACAUGAGGAUCACCCAUGUAGGAUAUGCUUCUCAAAGAGAAGCAGAAGGACAUGUGCCUU |  |  | 29.5 | 215
54 | AUUGUUUAUGUAGGAUAUGCCUGGCGUGCCUUCGCAGAAGGACAUGAGGAUCACCCAUGUAUUGCGGUCUGCGUUCAGAUCGCA |  |  | 53.3 | 67.2
55 | UUUUAUUAGUAAGGAUAUACUAGCGAUGAGCUUGUAGAAGGUACAGUCUUAUGUAUAACAUGUUAACAUGAGGAUCACCCAUGU | 38.6 | 22.4 |  | 
